Experiment [1] concerns Mycobacterium tuberculosis. Description: Antitubercular activity against Mycobacterium bovis BCG infected in BALB/c mouse assessed as reduction in perivascular accumulation of epitheloid macrophages in lungs at 25 mg/kg, po qd administered 48 hrs post infection for 6 weeks by hematoxylin/eosin staining. It is filed as functional, organism-based. More on the design: dose 25 mg/kg. The settings on record: variant bovis BCG.

Experiment [2] deals with Mycobacterium tuberculosis. Description: Antitubercular activity against Mycobacterium bovis BCG infected in BALB/c mouse assessed as reduction in perivascular accumulation of lymphocytes in lungs at 25 mg/kg, po qd administered 48 hrs post infection for 6 weeks by hematoxylin/eosin staining. As to conditions: variant bovis BCG. It counts as functional, organism-based. More on the design: dose 25 mg/kg.

Experiment [3] concerns Mycobacterium tuberculosis. Description: Antitubercular activity against Mycobacterium bovis BCG infected in BALB/c mouse assessed as reduction in peribronchial accumulation of epitheloid macrophages in lungs at 25 mg/kg, po qd administered 48 hrs post infection for 6 weeks by hematoxylin/eosin staining. Set-up: dose 25 mg/kg. The settings on record: variant bovis BCG. It is filed as functional, organism-based.

For experiment [4], the system named is Mycobacterium tuberculosis. Nature of the experiment: Antitubercular activity against Mycobacterium bovis BCG infected in BALB/c mouse assessed as reduction in perivascular accumulation of granulocytes in lungs at 25 mg/kg, po qd administered 48 hrs post infection for 6 weeks by hematoxylin/eosin staining. It counts as functional, organism-based. Set-up: dose 25 mg/kg. The settings on record: variant bovis BCG.

Experiment [5] concerns Mycobacterium tuberculosis. Nature of the experiment: Antitubercular activity against Mycobacterium bovis BCG infected in BALB/c mouse assessed as log reduction in CFU in lungs at 25 mg/kg, po qd administered 48 hrs post infection for 6 weeks measured after 6 weeks (reference value: 4.64+/-0.17 log10CFU). It is filed as functional, variant bovis BCG. The method, boiled down:
(§1)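 Female BALB/c mice infected intravenously with approx. 1 × 10⁵ CFU M. bovis BCG; compound given orally at 25 mg/kg once daily for six weeks, then sacrificed. Lung and spleen homogenates plated on modified Lowenstein-Jensen medium, colonies counted after six weeks at 37 °C; mean log10 CFU per organ versus vehicle-treated group (n = 6–8 mice/group).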

Experiment [6] relates to Mycobacterium tuberculosis. Nature of the experiment: Antitubercular activity against Mycobacterium bovis BCG infected in BALB/c mouse assessed as reduction in peribronchial accumulation of granulocytes in lungs at 25 mg/kg, po qd administered 48 hrs post infection for 6 weeks by hematoxylin/eosin staining. It counts as functional, organism-based. Set-up: dose 25 mg/kg. As to conditions: variant bovis BCG.

Experiment [7] concerns Mycobacterium tuberculosis. Nature of the experiment: Antitubercular activity against Mycobacterium bovis BCG infected in BALB/c mouse assessed as reduction in peribronchial accumulation of lymphocytes in lungs at 25 mg/kg, po qd administered 48 hrs post infection for 6 weeks by hematoxylin/eosin staining. It counts as functional, organism-based. Set-up: dose 25 mg/kg. The settings on record: variant bovis BCG.

Experiment [8] has as its system Mycobacterium tuberculosis. Nature of the experiment: Antitubercular activity against Mycobacterium bovis BCG infected in BALB/c mouse assessed as log reduction in CFU in spleen at 25 mg/kg, po qd administered 48 hrs post infection for 6 weeks measured after 6 weeks (reference value: 4.79+/-0.25 log10CFU). It counts as functional, variant bovis BCG. The method, boiled down:
as §1

The source made the active and inactive calls. No cut-off for these calls is given here.

For `O=C(Cc1cccc(Oc2ccccc2)c1)Nc1ccc(Cl)c(Cl)c1`, the outcome in experiment [1], in experiment [2], in experiment [3], in experiment [4], in experiment [6] and in experiment [7] was Active. The log10cfu in experiment [5] and in experiment [8] was 2 throughout.
Turning to `NNC(=O)c1ccncc1` [ISONIAZID], the log10cfu in experiment [5] is listed as 2; in experiment [8], 3.
